Results reported in ChEMBL document CHEMBL1150392, “Synthesis and activity on rat aorta rings and rat pancreatic beta-cells of ring-opened analogues of benzopyran-type potassium channel activators” (Bioorg Med Chem, 2008).

Experiments:
Rattus norvegicus [1] = species: Rattus norvegicus; test: Activation of ATP-sensitive potassium channel in potassium-depolarized Wistar rat aortic rings assessed as myorelaxant activity against KCl-induced contraction; type: tissue-based; settings: Aorta
In short: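 Aorta rings were taken from fed Wistar rats (180–220 g) and contracted with KCl 30 mM. Dose–response curves were run against the plateau phase.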

Rattus norvegicus [2] = species: Rattus norvegicus; test: Activation of ATP-sensitive potassium channel in Wistar rat pancreatic beta islets assessed as glucose-induced residual insulin secretion at 10 uM relative to control
Rattus norvegicus [3] = species: Rattus norvegicus; test: Activation of ATP-sensitive potassium channel in Wistar rat pancreatic beta islets assessed as glucose-induced residual insulin secretion at 50 uM relative to control
Aorta = test: Ratio of IC50 for inhibition of glucose-induced insulin secretion in Wistar rat pancreatic beta islets to ED50 for myorelaxant activity in Wistar rat aortic rings; type: functional
[4] = Activation of ATP-sensitive potassium channel in Wistar rat pancreatic beta islets assessed as inhibition of glucose-induced insulin secretion

| Activity (Rattus norvegicus [2]) | Activity (Rattus norvegicus [3]) | IC50 [4] | Structure (SMILES) | ED50 (Rattus norvegicus [1]) | Ratio (Aorta) |
| --- | --- | --- | --- | --- | --- |
| 96% | – | – | CC(N/C(=N\C#N)Nc1ccncc1)C(C)(C)C (configuration not stated) | 0.35 µM | – |
| – | 113% | – | COc1ccccc1CNC(=O)NS(=O)(=O)c1ccc(Cl)cc1 | > 30 µM | – |
| – | 86.6% | – | COc1ccccc1CNC(=O)c1ccc([N+](=O)[O-])cc1 | > 30 µM | – |
| – | 83.3% | – | COc1ccccc1CNC(=O)c1cccs1 | > 30 µM | – |
| 94.7% | 77.2% | – | CC1(C)Oc2ccc(C#N)cc2C(N2CCCC2=O)C1O (configuration not stated) [CROMAKALIM] | 0.13 µM | >769 |
| 71.7% | 27.9% | 19.7 µM | CC1=Nc2ccc(Cl)cc2S(=O)(=O)N1 [DIAZOXIDE] | 23.8 µM | 1 |
